The nature of assay [1]: S. cerevisiae growth inhibition in permissive medium (OD615), pilot counter-assay for S. cerevisiae lifespan shortening project, permissive growth control (AID 705;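 active = growth inhibition above 25% in both replicates, a cutoff set 3 SD above the mean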). The conditions noted are these: OD615, 24 h, at 10 µM, active compounds read high. The method, boiled down:
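assay system = Saccharomyces cerevisiae strain carrying genetically modified DeaD replicative-lifespan system | technique = absorbance (optical density) at 615 nm | buffer or medium = permissive raffinose/galactose medium | timing = cells pre-grown 4 h, then 24 h compound exposure, 30 °C humidified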

The nature of assay [2]: S. cerevisiae growth inhibition in restrictive medium, OD615, pilot screen, restrictive growth control, yeast lifespan reduction project (AID 706;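 active = growth inhibition above a set limit, 3 SD over mean compound inhibition, in both replicates, cut at about 43% in these data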;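 also: modified DeaD lifespan yeast strain shifted to restrictive glucose medium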). Particulars: OD615, 48 h, at 10 µM, active compounds read high. The essentials: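 System: modified S. cerevisiae. Buffer or medium: CSMM-D glucose medium. Incubation: 4 h pre-growth plus 48 h compound exposure, 30 °C. Detection: absorbance (optical density) measured at 615 nm.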

Assay [3] can be described thus: doxorubicin toxicity protection in MRP-1 cells – H69AR cells, CellTiter-Glo, duplicate, MRP-1 activator project, pilot screen (AID 807;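 active = viability increase at or above a cutoff of the median across tested compounds plus 3 SD, cut at about 8.5% in these data, passing the limit was not always enough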;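 also: compound pretreatment 18-22 h then 72 h combined with doxorubicin; 0% = doxorubicin alone and 100% = vehicle without doxorubicin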). The conditions noted are these: H69AR viability with doxorubicin, CellTiter-Glo luminescence; at 10 µM; active compounds read high.
The nature of assay [4]: viability of HCT116 without oncogenic beta-catenin – human colon tumor cells, pilot screen (AID 823).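 Also: 0% = wells killed by 20 µM Hyamine and 100% = untreated DMSO cell wells.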 The conditions noted are these: HCT116 beta-catenin knockout viability, CellTiter-Glo, 60 h; at 10 µM; active compounds read low.
Assay [5] can be described thus: viability of PTEN-null HCT116 cells – cell-based, HCT116 clonal line, CellTiter-Glo, pilot screen (AID 824;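 active = viability at or below 27.92% in each of two runs, the all-compound median minus 4 SD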;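 also: 0% = 20 µM Hyamine control and 100% = vehicle cell control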). The conditions noted are these: HCT116 PTEN-deleted viability, 60 h, at 10 µM, active compounds read low.
Assay [6] in a line: RAM pathway blockade in budding yeast – dse1pr::URA3 reporter, 5-FOA selection, pilot screen (AID 869;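 active = inhibition over a set limit, the all-compound mean plus 3 SD, in both replicate runs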;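 also: 0% = DMSO wells with no growth and 100% = 10 µM 1-NA-PP1 with full growth; RAM network block rescues cells from 5-FOA so hits raise OD615 growth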). Particulars: S. cerevisiae dse1pr::URA3 5-FOA growth, OD615, 2 d; at 10 µM; active compounds read high; strain carries analog-sensitive mutant Cbk1 kinase.
A short description of assay [7]: RAM signaling pathway blockade in yeast – S. cerevisiae, Pdr1DBD-CYC8 efflux-inhibited sensitized strain, primary screen (AID 1298;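 active = RAM network inhibition above 8.4% in each of two replicates, 3 SD over the compound average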;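 also: 0% = DMSO untreated cells without growth and 100% = 10 µM 1-NA-PP1 full growth; higher means more yeast growth rescued from 5-FOA killing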). Particulars: S. cerevisiae cbk1-as DSE1-URA3 strain, 5-FOA growth OD615, 2 d; at 50 µM; active compounds read high.

The structures appear in SMILES notation. A number with no mark means an inactive call. Results filed as inconclusive are left out. Activity calls are given as the source filed them.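 The calls were made as follows, unless noted: active = cell viability at or below a set limit in both duplicate runs, the limit being the all-compound median minus 4 SD (cut at about 23% in these data, passing the limit was not always enough); inconclusive = no clear call, values can overlap the other calls; inactive = the rest.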

In the case of `Cc1n[nH]c(C)c1S(=O)(=O)N(CC(=O)Nc1ccc2c(c1)OCCO2)c1ccc(C(C)C)cc1`, the growth inhibition was 2.8% in assay [1] and 2.67% in assay [2]. In assay [3], the viability increase is -5.15%. In addition, the viability in assay [4] is 68.1%; in assay [5], 63%. In addition, the inhibition in assay [6] was -0.49%. In assay [7], the RAM network inhibition is 3.78%.

`COc1ccc(N=C(C)C2=C(O)COC2=O)cc1`: the growth inhibition is -1.31% in assay [1] and 5.13% in assay [2]. Moreover, in assay [3], the viability increase was -3.62%. For the same compound, the viability in assay [4] is 97.6%; in assay [5], 99%. Moreover, in assay [6], the inhibition was 1.12%. Further, in assay [7], the RAM network inhibition was 5.23%.

As to `CN(C)c1nc(-c2ccccc2)c2cnn(Cc3ccccc3)c2n1`, the growth inhibition was -12.5% in assay [1] and -3.25% in assay [2]. In assay [3], the viability increase was -4.48%. For the same compound, the viability was 83.8% in assay [4] and 75.9% in assay [5]. Moreover, the inhibition in assay [6] is 1.59%. Further, the RAM network inhibition in assay [7] was 6.82%.

With `Cc1ccc(-c2nc(CSCC(=O)N3CCN(c4ccccn4)CC3)c(C)o2)cc1`, the growth inhibition is -5.27% in assay [1] and 15.5% in assay [2]. Besides, the viability increase in assay [3] is -2.65%. Moreover, the viability was 20.3% (active) in assay [4] and 44.5% in assay [5]. In addition, the inhibition in assay [6] was 1.56%. Also, the RAM network inhibition in assay [7] was -0.57%.

In the case of `CCOc1ccccc1Nc1nnc(Cc2ccccc2Cl)c(=O)[nH]1`, the growth inhibition was -24.5% in assay [1] and -19.1% in assay [2]. For the same compound, the viability increase in assay [3] is -2.83%. For the same compound, the figures for the viability in assay [4] and in assay [5] were 90.7% and 94.6%, respectively. Also, in assay [6], the inhibition is 0.115%. In addition, in assay [7], the RAM network inhibition is 5.74%.

For the compound `CC(C)CCNC(=O)c1ccc2c(c1)N(Cc1ccccc1)C(=O)CS2=O` (stereo unspecified), the growth inhibition in assay [1] was -0.755%; in assay [2], 4.24%. The viability increase in assay [3] was 1.95%. Besides, the viability was 104% in assay [4] and 94% in assay [5]. Moreover, the inhibition in assay [6] was 0.275%. In addition, the RAM network inhibition in assay [7] is 1.41%.

For the compound `Cc1cc2nsnc2c(S(=O)(=O)NCC(=O)O)c1C`, the growth inhibition is -7.75% in assay [1] and -1.79% in assay [2]. Besides, the viability increase in assay [3] was 1.73%. Besides, the figures for the viability in assay [4] and in assay [5] were 100% and 102%, respectively. The inhibition in assay [6] is 2.25%. Further, in assay [7], the RAM network inhibition is 0.2%.

Take `CCOC(=O)c1ccccc1NC(=O)CN(c1ccccc1OCC)S(C)(=O)=O`: the growth inhibition was 2.85% in assay [1] and 1.95% in assay [2]. The viability increase in assay [3] was -1.57%. In addition, the results for the viability in assay [4] and in assay [5] were 96.4% and 98%, respectively. For the same compound, the inhibition in assay [6] is 1.1%. Also, the RAM network inhibition in assay [7] was 2.46%.

On to `O=C1CCC(=O)N1CNc1cccnc1`, for which the growth inhibition in assay [1] was -7.25%; in assay [2], -12.2%. Besides, the viability increase in assay [3] is -0.41%. The viability is 95.3% in assay [4] and 103% in assay [5]. The inhibition in assay [6] is 0.34%. The RAM network inhibition in assay [7] was 5.5%.

`O=C1c2ccccc2C(O)N1Cc1ccccc1Cl` (stereo unspecified): the figures for the growth inhibition in assay [1] and in assay [2] were -1.72% and -0.325%, respectively. Also, the viability increase in assay [3] was -1.74%. Besides, the viability was 93.7% in assay [4] and 81.2% in assay [5]. Further, the inhibition in assay [6] was 2.76%. The RAM network inhibition in assay [7] was 1.48%.

For the compound `COc1cccc2c1N1C(=O)c3c(C(=O)O)cccc3C1CC2(C)C` (stereo unspecified), the figures for the growth inhibition in assay [1] and in assay [2] were -15.2% and -18.1%, respectively. In assay [3], the viability increase was -2.18%. Also, the results for the viability in assay [4] and in assay [5] were 108% and 98.9%, respectively. For the same compound, in assay [6], the inhibition is 4.54%. For the same compound, the RAM network inhibition in assay [7] was 2.74%.

For the compound `CCC1CCCCN1Cc1nc2c(c(=O)n(C)c(=O)n2C)n1Cc1cccc2ccccc12` (stereo unspecified), the growth inhibition was -13.7% in assay [1] and -7.96% in assay [2]. Further, the viability increase in assay [3] is -1.54%. In addition, the values for the viability in assay [4] and in assay [5] were 92.5% and 83.1%, respectively. Further, in assay [6], the inhibition is 0.67%. In assay [7], the RAM network inhibition is 8.51%.

With `COc1cccc(C2(O)CCN(C(=O)c3cccs3)CC2)c1`, the growth inhibition was -9.43% in assay [1] and 6.06% in assay [2]. For the same compound, in assay [3], the viability increase is 0.71%. Also, the viability is 91.5% in assay [4] and 97% in assay [5]. In addition, the inhibition in assay [6] was 1.58%. For the same compound, the RAM network inhibition in assay [7] was 5.17%.

As to `CCN1CCN(C(=O)Cn2ncc3c2-c2ccccc2OC3)CC1`, the growth inhibition was 0.755% in assay [1] and 0.8% in assay [2]. The viability increase in assay [3] is -1.74%. The viability is 106% in assay [4] and 99.9% in assay [5]. In assay [6], the inhibition is 1.14%. In addition, the RAM network inhibition in assay [7] is 2.81%.

Regarding `CCn1c(CNC(=O)COC)nc2ccccc21`, the growth inhibition in assay [1] was -5.41%; in assay [2], 0.165%. Moreover, in assay [3], the viability increase was 0.97%. Besides, the viability in assay [4] was 105%; in assay [5] it was 97.2%. Further, the inhibition in assay [6] was 0.7%. For the same compound, the RAM network inhibition in assay [7] was 5.67%.

As for `Clc1ccc(NCn2cncn2)nc1`, the growth inhibition is 12.6% in assay [1] and 7.94% in assay [2]. In addition, in assay [3], the viability increase is -1.55%. The viability was 96.5% in assay [4] and 93.5% in assay [5]. The inhibition in assay [6] was 2.67%. Also, the RAM network inhibition in assay [7] was 3.18%.

On to `CCc1nnc(NC(=O)c2ccc(N3C(=O)CCC3=O)cc2)s1`, for which the growth inhibition was -9.63% in assay [1] and -14.9% in assay [2]. Also, the viability increase in assay [3] was -1.98%. In addition, the figures for the viability in assay [4] and in assay [5] were 101% and 94.7%, respectively. In addition, the inhibition in assay [6] is 1.32%. In addition, in assay [7], the RAM network inhibition was 2.48%.

For the compound `CCC(C)NC(=O)C1CCN(S(=O)(=O)c2cccc3cccnc23)CC1` (stereo unspecified), the growth inhibition is -3.39% in assay [1] and 1.06% in assay [2]. For the same compound, the viability increase in assay [3] is 0.26%. In addition, the results for the viability in assay [4] and in assay [5] were 108% and 101%, respectively. The inhibition in assay [6] is 2.05%. The RAM network inhibition in assay [7] was 4.76%.

The values are drawn from PubChem BioAssay.
